Test results taken from ChEMBL document CHEMBL1126153, “Synthesis and biological activity of certain alkyl 5-(alkoxycarbonyl)-1H-benzimidazole-2-carbamates and related derivatives: a new class of potential antineoplastic and antifilarial agents” (J Med Chem, 1992).

How the values were obtained:
L1210 [1] = assay: In vitro test against L1210 murine leukemia cell growth rate at 10 uM concentration; assay type: functional, Mus musculus
Method in brief: (§1)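 L1210 cells were grown in static suspension culture in Fischer's medium with test compound, and counted twice daily over 3 days. Growth rate is the control population doubling time (average 12 h) divided by the treated doubling time, as a % of control. The IC50 is the concentration that reduces the growth rate to 50% of control.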

Brugia pahangi [2] = assay: Antifilarial activity measured against the adult worms of Brugia pahangi in jirds by subcutaneous administration; design: concentration or dose not given beside the values
L1210 [3] = assay: Compound was tested in vitro against L1210 murine leukemia cell growth rate at a concentration of 100 uM; assay type: functional, Mus musculus; method in brief: as §1
L1210 [4] = assay: Compound was tested in vitro for its inhibitory activity against L1210 murine leukemia cell growth at a concentration of 100 uM; assay type: functional, cell-based; conditions: Mus musculus; method in brief: as §1
Brugia pahangi [5] = assay: Antifilarial activity measured against the adult worms of Brugia pahangi in jirds by subcutaneous administration; assay type: functional; design: concentration or dose not given beside the values
Method in brief: (§2)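 Jirds carrying implanted adult worms (three to five per group) were dosed once daily for 5 consecutive days, or on day 1 only where noted. Dosing was subcutaneous or oral, with drug as a solution or suspension in aqueous 1% (hydroxyethyl)cellulose plus 0.1% Tween 80. Survivors were necropsied 55 to 70 days after the first dose and searched for adult worms. Counts are given as % of control.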

L1210 [6] = assay: In vitro for its inhibitory activity against L1210 murine leukemia cell growth; assay type: functional, cell-based; conditions: Mus musculus; method in brief: as §1
Brugia pahangi [7] = assay: Antifilarial activity was measured against the adult worms of Brugia pahangi in jirds by oral administration at a dose of 100 mg/kg/day; assay type: functional; method in brief: as §2
Homo sapiens [8] = species: Homo sapiens; assay: Compound was tested in vitro for its inhibitory activity against human epidermoid carcinoma cell (H. Ep. 2) growth at a concentration of 10 uM; assay type: functional; conditions: HEp-2
Homo sapiens [9] = species: Homo sapiens; assay: Compound was tested in vitro against human epidermoid carcinoma cell (H. Ep. 2) growth rate at a concentration of 10 uM; assay type: functional
Brugia pahangi [10] = assay: Antifilarial activity was measured against the adult worms of Brugia pahangi in jirds by subcutaneous administration at a dose of 6.2 mg/kg/day; assay type: functional; method in brief: as §2
Brugia pahangi [11] = assay: Antifilarial activity was measured against the adult worms of Brugia pahangi in jirds by subcutaneous administration at a dose of 1.6 mg/kg/day; assay type: functional; method in brief: as §2
Brugia pahangi [12] = assay: Antifilarial activity was measured against the adult worms of Brugia pahangi in jirds by subcutaneous administration at a dose of 12.5 mg/kg/day; assay type: functional; method in brief: as §2
Brugia pahangi [13] = assay: Antifilarial activity was measured against the adult worms of Brugia pahangi in jirds by subcutaneous administration at a dose of 100 mg/kg/day; assay type: functional; method in brief: as §2
Acanthocheilonema viteae [14] = assay: Antifilarial activity was measured against the adult worms of Acanthocheilonema viteae in jirds by oral administration at a dose of 100 mg/kg/5 days; assay type: functional; method in brief: as §2
Brugia pahangi [15] = assay: Antifilarial activity was measured against the adult worms of Brugia pahangi in jirds by subcutaneous administration at a dose of 25 mg/kg/day
Brugia pahangi [16] = assay: Antifilarial activity was measured against the adult worms of Brugia pahangi in jirds by subcutaneous administration at a dose of 50 mg/kg/day; assay type: functional; method in brief: as §2
Brugia pahangi [17] = assay: Antifilarial activity was measured against the adult worms of Brugia pahangi in jirds by subcutaneous administration at a concentration of 100 mg/kg/day
Acanthocheilonema viteae [18] = assay: Antifilarial activity was measured against the adult worms of Acanthocheilonema viteae in jirds by oral administration at a concentration of 100 mg/kg/day; assay type: functional; method in brief: as §2
Acanthocheilonema viteae [19] = assay: Antifilarial activity was measured against the adult worms of Acanthocheilonema viteae in jirds by subcutaneous administration at a concentration of 50 mg/kg/day; assay type: functional; method in brief: as §2
Brugia pahangi [20] = assay: Antifilarial activity was measured against the adult worms of Brugia pahangi in jirds by subcutaneous administration at a dose of 6.5 mg/kg/day; assay type: functional; method in brief: as §2
Acanthocheilonema viteae [21] = assay: Antifilarial activity was measured against the adult worms of Acanthocheilonema viteae in jirds by subcutaneous administration at a dose of 15.6 mg/kg/5 days; assay type: functional; conditions: in the assay text read “1.56 mg/kg/5 days” for “15.6 mg/kg/5 days”; method in brief: as §2
Brugia pahangi [22] = assay: Antifilarial activity was measured against the adult worms of Brugia pahangi in jirds by subcutaneous administration at a concentration of 25 mg/Kg/day
Brugia pahangi [23] = assay: Antifilarial activity was measured against the adult worms of Brugia pahangi in jirds by subcutaneous administration at a dose of 6.2 mg/Kg/day; assay type: functional; method in brief: as §2
Brugia pahangi [24] = assay: Antifilarial activity was measured against the adult worms of Brugia pahangi in jirds by subcutaneous administration at a concentration of 12.5 mg/Kg/day
Brugia pahangi [25] = assay: Antifilarial activity was measured against the adult worms of Brugia pahangi in jirds by subcutaneous administration at a dose of 25 mg/Kg/day; assay type: functional; method in brief: as §2
Brugia pahangi [26] = assay: Antifilarial activity was measured against the adult worms of Brugia pahangi in jirds by subcutaneous administration at a dose of 100 mg/Kg/day; assay type: functional; method in brief: as §2

Row | IC50 (L1210 [6]) [nM] | Compound | Control (L1210 [1]) [%] | Control (Brugia pahangi [2]) [%] | Control (Brugia pahangi [5]) [%] | also measured
1 |  | COC(=O)Nc1nc2cc(C(=O)Nc3ccc(F)cc3)ccc2[nH]1 | 92 | 67 |  | 
2 |  | COC(=O)Nc1nc2cc(C(=O)N3CCOCC3)ccc2[nH]1 |  |  |  | Control (L1210 [3]): 0%; IC50 (L1210 [4]): 60000 nM
3 | 740 | COC(=O)Nc1nc2cc(C(=O)OCCC(C)CC(C)(C)C)ccc2[nH]1 (stereo unspecified) | 0 |  | 85 | 
4 | 700 | COC(=O)Nc1nc2cc(C(=O)OC(C)C)ccc2[nH]1 | 0 | 0 |  | Control (Brugia pahangi [7]): 100%; IC50 (Homo sapiens [8]): 220 nM; Control (Homo sapiens [9]): 0%; Control (Brugia pahangi [10]): 18%; Control (Brugia pahangi [11]): 51%; Control (Brugia pahangi [12]): 0%
5 | 10000 | CCNC(=O)c1ccc2[nH]c(NC(=O)OC)nc2c1 | 41 |  |  | Control (Brugia pahangi [7]): 89%; IC50 (Homo sapiens [8]): 6000 nM; Control (Brugia pahangi [13]): 0%; Control (Homo sapiens [9]): 0%; Control (Acanthocheilonema viteae [14]): 80%; Control (Brugia pahangi [15]): 0%; Control (Brugia pahangi [16]): 0%
6 | 2200 | O=C(Nc1nc2cc(C(=O)OCC3CC3)ccc2[nH]1)OCC1CC1 | 24 |  | 72 | 
7 |  | CCOC(=O)Nc1nc2cc(C(=O)O)ccc2[nH]1 |  |  | 90 | Control (L1210 [3]): 100%
8 | 7400 | CCCOC(=O)c1ccc2[nH]c(NC(=O)OC)nc2c1 | 38 |  |  | Control (Brugia pahangi [17]): 100%
9 |  | COC(=O)Nc1nc2cc(C(=O)OCc3cccs3)ccc2[nH]1 | 93 |  | 71 | IC50 (Homo sapiens [8]): 2300 nM; Control (Homo sapiens [9]): 0%
10 |  | COC(=O)Nc1nc2cc(C(=O)N3CCN(C(=O)N(C)C)CC3)ccc2[nH]1 |  | 94 |  | 
11 |  | CCN(CC)C(=O)N1CCN(C(=O)c2ccc3[nH]c(NC(=O)OC)nc3c2)CC1 | 100 | 100 |  | 
12 |  | COC(=O)Nc1nc2cc(C(=O)OCc3ccc(F)cc3)ccc2[nH]1 |  |  | 83 | 
13 |  | COC(=O)Nc1nc2cc(C(=O)N3CCN(C)CC3)ccc2[nH]1 | 100 |  |  | Control (Brugia pahangi [17]): 101%
14 | 760 | CCOC(=O)Nc1nc2cc(C(=O)OCC)ccc2[nH]1 | 0 |  | 62 | IC50 (Homo sapiens [8]): 290 nM; Control (Homo sapiens [9]): 0%
15 |  | COC(=O)Nc1nc2cc(C(=O)N3CCNCC3)ccc2[nH]1 |  | 55 |  | 
16 |  | COC(=O)Nc1nc2cc(C(=O)N(C)C)ccc2[nH]1 | 88 | 95 |  | 

Row | IC50 (L1210 [6]) [nM] | Compound | Control (L1210 [1]) [%] | Control (Brugia pahangi [2]) [%] | Control (Brugia pahangi [5]) [%] | also measured
17 |  | COC(=O)Nc1nc2cc(NC(=O)c3cccc(F)c3)ccc2[nH]1 | 100 |  |  | 
18 | 6900 | COC(=O)Nc1nc2cc(C(=O)OCC3CC3)ccc2[nH]1 | 45 |  | 69 | 
19 | 10000 | COC(=O)Nc1nc2cc(C(=O)OCCC(C)C)ccc2[nH]1 | 60 |  | 69 | 
20 |  | COC(=O)Nc1nc2cc(C(=O)Nc3ccc(C(F)(F)F)cc3)ccc2[nH]1 | 100 | 77 |  | 
21 | 10000 | C#CCOC(=O)c1ccc2[nH]c(NC(=O)OC)nc2c1 | 58 |  | 79 | 
22 |  | COC(=O)Nc1nc2cc(NC(=O)c3ccccc3F)ccc2[nH]1 |  | 116 |  | Control (L1210 [3]): 0%; IC50 (L1210 [4]): 14000 nM
23 | 8600 | COC(=O)Nc1nc2cc(C(=O)NCC(C)(C)C)ccc2[nH]1 | 48 | 50 |  | Control (Acanthocheilonema viteae [18]): 54%; Control (Brugia pahangi [17]): 0%; Control (Acanthocheilonema viteae [19]): 0%
24 | 730 | CC(C)OC(=O)Nc1nc2cc(C(=O)OC(C)C)ccc2[nH]1 | 0 |  | 87 | IC50 (Homo sapiens [8]): 390 nM; Control (Homo sapiens [9]): 0%
25 | 2000 | COC(=O)Nc1nc2cc(C(=O)NC(C)C)ccc2[nH]1 | 0 |  | 0 | Control (Brugia pahangi [20]): 4%; Control (Brugia pahangi [7]): 110%; IC50 (Homo sapiens [8]): 1600 nM; Control (Homo sapiens [9]): 0%; Control (Brugia pahangi [11]): 94%; Control (Acanthocheilonema viteae [21]): 57%; Control (Brugia pahangi [12]): 0%
26 |  | COC(=O)Nc1nc2cc(NC(=O)c3ccc(F)cc3)ccc2[nH]1 |  | 133 |  | 
27 | 5000 | COC(=O)Nc1nc2cc(C(=O)OC)ccc2[nH]1 | 50 |  |  | IC50 (Homo sapiens [8]): 1100 nM; Control (Brugia pahangi [22]): 4%; Control (Brugia pahangi [23]): 79%; Control (Homo sapiens [9]): 0%; Control (Brugia pahangi [24]): 12%; Control (Brugia pahangi [25]): 53%
28 |  | COC(=O)Nc1nc2cc(C(=O)O)ccc2[nH]1 | 100 |  |  | Control (Brugia pahangi [26]): 0%
29 | > 10000 | C=CCOC(=O)c1ccc2[nH]c(NC(=O)OC)nc2c1 | 75 |  | 87 | 
30 |  | COC(=O)Nc1nc2cc(C(=O)OCC(C)(C)C)ccc2[nH]1 |  |  | 82 | 
31 | 8200 | CCCOC(=O)Nc1nc2cc(C(=O)OCCC)ccc2[nH]1 | 36 |  | 85 | 
32 | 2800 | CCOC(=O)c1ccc2[nH]c(NC(=O)OC)nc2c1 | 0 |  | 0 | IC50 (Homo sapiens [8]): 240 nM; Control (Homo sapiens [9]): 0%; Control (Brugia pahangi [11]): 100%; Control (Brugia pahangi [12]): 6%

Row | Compound | IC50 (L1210 [6]) [nM] | Control (L1210 [1]) [%] | Control (Brugia pahangi [2]) [%] | Control (Brugia pahangi [5]) [%] | also measured
33 | COC(=O)Nc1nc2cc(C(=O)c3cccs3)ccc2[nH]1 [NOCODAZOLE] | 38 | 0 |  |  | IC50 (Homo sapiens [8]): 33 nM; Control (Homo sapiens [9]): 0%
